Results reported in ChEMBL document CHEMBL5107970, “Synthesis of a fluorinated pyronin that enables blue light to rapidly depolarize mitochondria” (RSC Med Chem, 2022).
Calls of active or inactive are those of the source. The calls are words filed in the database; no cut-off is given here.

Columns and labels:
[1] = Stability in human Jurkat lymphocytes assessed as half life in mitochondria at 10 uM incubated for 1 hrs by flow cytometry; type: ADME
[2] = Cytotoxicity against human Jurkat cells assessed as reduction in cell viability incubated for 48 hrs by flow cytometry; type: toxicity, cell-based
[3] = Cytotoxicity against human HeLa cells assessed as reduction in cell viability incubated for 48 hrs by flow cytometry; type: toxicity, cell-based
HeLa [4] = assay: Induction of reactive oxygen species generation in human HeLa cells assessed as increase in ROS level at 20 uM incubated for 1 hr in presence of dihydroethidium by confocal microscopy; type: functional, cell-based
Method in brief: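 HeLa cells were seeded at 20,000 per well in chambered coverslips and grown 16 h before treatment at 37 °C. Dihydroethidium (5 µM) was then added for 1 h, and cells were washed twice with complete medium. Confocal imaging followed. Ethidium signal was quantified as mean fluorescence in regions of interest drawn around nuclei.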

[5] = Stability of compound in ethanol at 5 uM incubated for 1 hrs by fluorescence spectroscopy; type: physicochemical
HeLa [6] = assay: Induction of reactive oxygen species generation in human HeLa cells assessed as increase in ROS level at 2 uM incubated for 1 hr in presence of dihydroethidium by confocal microscopy; type: functional, cell-based
Method in brief: (§1)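 HeLa cells seeded 20,000/well and grown 16 h. Pyronin 2 μM for 1 h at 37 °C, then DHE 5 μM for 1 h, then two washes with complete medium. Irradiation was 488 nm laser scanning at 25% power. ROIs drawn around nuclei to give mean ethidium fluorescence. Antimycin A 20 μM served as positive control; DHE-only cells were irradiated 1 or 2 min.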

[7] = Drug distribution in human HeLa cells assessed as fluorescence in mitochondria at 2 uM incubated for 1 hrs by confocal laser scanning microscopy; type: ADME
[8] = Drug distribution in human HeLa cells assessed as fluorescence in mitochondria at 10 uM incubated for 1 to 3 hrs by MitoTracker Deep Red staining based confocal laser scanning microscopy; type: ADME; details: time 1-3 hrs
Method in brief: (§2)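 HeLa cells seeded 20,000/well on chambered coverslips and grown 24 h. Compound diluted 1,000-fold from DMSO stock into complete medium (0.1% DMSO) and given at 37 °C, then co-imaged with MitoTracker Deep Red or LysoTracker Red. Live-cell confocal imaging with 63X oil objective, without washing.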

HeLa [9] = assay: Induction of reactive oxygen species generation in human HeLa cells assessed as fold increase in ROS level by measuring nuclear fluorescence at 2 uM incubated for 60 mins followed by blue-light irradiation for 2 mins by confocal microscopy; type: functional; details: time 62 min, 1.033 h; method in brief: as §1
HeLa [10] = assay: Induction of mitochondrial membrane potential depolarization in human HeLa cells assessed as fluorescence in nucleoli at 10 uM incubated for 60 mins followed by blue-light irradiation for 60 sec by MitoTracker Deep Red staining based confocal laser scanning microscopy; type: functional, cell-based; details: time 61.0 min
Method in brief: (§3)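 Live HeLa cells seeded 20,000/well and grown 24 h, then loaded with probe 10 μM for 1 h at 37 °C (0.1% DMSO). Then either irradiated at 488 nm for 60 s or given CCCP 10 μM for 5 min. Unwashed cells imaged by confocal (Ex. 488 nm, Em. 500–600 nm) and DIC.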

HeLa [11] = assay: Induction of mitochondrial membrane potential depolarization in human HeLa cells assessed as diffuse fluorescence from mitochondria to cytoplasm and nucleus at 10 uM incubated for 1 hrs in presence of blue-light irradiation by MitoTracker Deep red and LysoTracker red staining based confocal laser scanning microscopy; type: functional, cell-based; method in brief: as §3
[12] = Stability of the compound assessed as bovine serum albumin mediated drug degradation at 10 uM incubated for 1 hrs by fluorescence spectroscopy; type: ADME; details: cattle
HeLa [13] = assay: Induction of mitochondrial membrane potential depolarization in human HeLa cells assessed as fluorescence in nucleoli at 10 uM preincubated for 60 mins followed by CCCP treatment and measured after 5 mins by MitoTracker Deep Red and LysoTracker red staining based confocal laser scanning microscopy; type: functional, cell-based; details: time 65.0 min; method in brief: as §3
HeLa [14] = assay: Induction of reactive oxygen species generation in human HeLa cells assessed as fold increase in ROS level by measuring nuclear fluorescence at 2 uM incubated for 60 mins followed by blue-light irradiation for 1 mins in presence of dihydroethidium by confocal microscopy; type: functional; details: time 61 min, 1.017 h; method in brief: as §1
Albumin = Albumin (Bos taurus, UniProt P02769); assay: Stability of the compound assessed as bovine serum albumin mediated drug degradation at 10 uM incubated for 1 hrs followed by blue-light irradiation for 10 mins by fluorescence spectroscopy; type: ADME; details: cattle, 1.167 h, time 70 min
[15] = Drug distribution in human HeLa cells assessed as fluorescence in lysosome at 10 uM incubated for 1 to 3 hrs by LysoTracker red staining based confocal laser scanning microscopy; type: ADME, cell-based; details: time 1-3 hrs; method in brief: as §2

Albumin, sequence (P02769 whole entry): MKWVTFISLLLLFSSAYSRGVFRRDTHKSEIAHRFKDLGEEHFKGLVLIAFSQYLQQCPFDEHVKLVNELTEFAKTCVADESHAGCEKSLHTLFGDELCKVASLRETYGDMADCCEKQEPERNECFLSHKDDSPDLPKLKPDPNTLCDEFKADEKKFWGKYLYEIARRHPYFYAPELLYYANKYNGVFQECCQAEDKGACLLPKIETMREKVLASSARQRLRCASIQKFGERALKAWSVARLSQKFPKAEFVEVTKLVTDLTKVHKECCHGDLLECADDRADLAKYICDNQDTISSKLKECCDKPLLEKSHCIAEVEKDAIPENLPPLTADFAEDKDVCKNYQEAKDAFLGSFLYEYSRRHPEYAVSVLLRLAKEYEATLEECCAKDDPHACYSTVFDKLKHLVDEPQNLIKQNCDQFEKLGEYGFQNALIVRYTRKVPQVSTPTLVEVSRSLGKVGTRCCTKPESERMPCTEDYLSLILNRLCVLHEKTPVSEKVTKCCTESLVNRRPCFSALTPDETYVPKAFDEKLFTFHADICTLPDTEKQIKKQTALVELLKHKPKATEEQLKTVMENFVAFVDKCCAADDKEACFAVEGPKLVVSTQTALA

Row | Compound | half-life at 10 µM [1] | IC50 at 48 h [2] | IC50 at 48 h [3] | Stability [5] | Drug uptake [8] | other results
1 | CCN(CC)c1cc2oc3cc(N(CC)CC)c(F)cc3c(=O)c2cc1F | 5 min | 17 µM | 51 µM | – | – | –
2 | CCCCCC[C@H]1C(=O)O[C@H](C)[C@H](NC(=O)c2cccc(NC=O)c2O)C(=O)O[C@@H](C)[C@@H]1OC(=O)CC(C)C | – | – | – | – | – | Activity (HeLa [4]): Active
3 | CCN(CC)c1ccc2cc3ccc(N(CC)CC)cc3[o+]c2c1.[Cl-] | 6 min | 0.1 µM | 2 µM | Stable | – | Activity (HeLa [6]): Active; Activity [7]: Active
4 | O=C([O-])C(F)(F)F.c1cc(=[N+]2CCC2)cc2oc3cc(N4CCC4)ccc3cc1-2 | 30 min | 0.2 µM | 3 µM | Stable | Active | –
5 | CCN(CC)c1cc2oc3cc(=[N+](CC)CC)c(F)cc-3cc2cc1F.O=C([O-])C(F)(F)F | 12 min | 1 µM | 9 µM | Stable | Active | fold change (FC) (HeLa [9]): 2.7; Activity (HeLa [10]): Active; Activity (HeLa [11]): Active; Stability [12]: Unstable; Activity (HeLa [6]): Active; Activity (HeLa [13]): Active; Activity [7]: Active; fold change (FC) (HeLa [14]): 1.5; Stability (Albumin): Unstable
6 | Fc1cc2cc3cc(F)c(=[N+]4CCC4)cc-3oc2cc1N1CCC1.O=C([O-])C(F)(F)F | 15 min | 0.9 µM | 15 µM | Stable | – | –
7 | CCNc1c2cc(F)c(=[N+](CC)CC)cc-2oc2cc(N(CC)CC)c(F)cc12.O=C([O-])C(F)(F)F | 60 min | 0.8 µM | 3 µM | – | Active | Drug uptake [15]: Active
8 | COC(=O)c1ccccc1-c1c2ccc(=N)cc-2oc2cc(N)ccc12.Cl [RHODAMINE123] | > 1000 min | – | – | – | – | –
